The first test concerns MCF7. The test can be described thus: The compound was tested for antiproliferative activity against MCF-7 human breast cancer cells; In active. The class given is functional, cell-based. In outline:
(§1)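 MCF-7 human breast cancer cells, MTT assay. Growth inhibition expressed as % of control absorbance after 6 days incubation. IC50 read graphically as the concentration giving a 50% decrease in cell growth. Mean of three experiments; deviations within ±5%.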
For the compound `O=C1CC(c2ccccc2)Oc2c1ccc(O)c2O` (stereo not drawn), the half-maximal inhibitory concentration (IC50) result is “Not Active”.

A further test concerns MCF7. The test can be described thus: The compound was tested for antiproliferative activity against MCF-7 human breast cancer cells. The class given is functional, cell-based. In outline: as §1
`COc1ccc(O)c(C(=O)/C=C/c2ccccc2)c1` returned a concentration for half-maximal inhibition (IC50) of 29.2 µM.

For `COc1cc(O)c(C(=O)/C=C/c2ccccc2)c(O)c1`, the half-maximal inhibitory concentration (IC50) is > 60 µM.

In the case of `COc1ccc(C(=O)/C=C/c2ccccc2)c(O)c1`, the concentration for half-maximal inhibition (IC50) came to 26.8 µM.

As for `COc1cccc2c1C(=O)CC(c1ccccc1)O2` (stereo not drawn), the midpoint of inhibition, the IC50, lay at 35.7 µM.

In turn, `COc1cccc(O)c1C(=O)/C=C/c1ccccc1` gave a concentration for half-maximal inhibition (IC50) of 18.3 µM.

As to `O=C(/C=C/c1ccccc1)c1ccc(O)c(O)c1O`, 22.2 µM corresponded to half-maximal inhibition (IC50).

Take `COc1ccc2c(c1)OC(c1ccccc1)CC2=O` (stereo not drawn): the IC50 amounted to 35.7 µM.

As to `O=C(/C=C/c1ccccc1)c1ccc(O)cc1O` [2',4'-DIHYDROXYCHALCONE], the IC50 is 16.3 µM.

Compound `O=C(/C=C/c1ccccc1)c1ccccc1O` [2'-HYDROXYCHALCONE] gave a half-maximal inhibitory concentration (IC50) of 28.4 µM.

Consider `O=c1cc(-c2ccccc2)oc2c(O)c(O)ccc12` [7,8-DIHYDROXYFLAVONE], for which half-maximal inhibition (IC50) was put at 27.5 µM.

`COc1cc(OC)c2c(c1)OC(c1ccccc1)CC2=O` (stereo not drawn) [DIMETHYLPINOCEMBRIN] yielded a half-maximal inhibitory concentration (IC50) of 36 µM.

Take `COc1cc(O)c(C(=O)/C=C/c2ccccc2)c(OC)c1` [FLAVOKAWAIN B]: inhibition was half-maximal at 20 µM (IC50).

The values are drawn from ChEMBL document CHEMBL1133865, “Flavonoids: structural requirements for antiproliferative activity on breast cancer cells” (Bioorg Med Chem Lett, 2001).
